These results are taken from BindingDB's records for doi:10.1016/j.bmc.2019.03.030 (Northwestern University, 2019).

For this assay, the target named is Sigma non-opioid intracellular receptor 1 (Homo sapiens, UniProt Q99720). As to the kind of experiment: Displacement of [3H]-(+)-pentazocine from sigma1 receptor (unknown origin) expressed in HEK293 cell membranes after 120 mins by microbeta scintillation counting method. An outline of the steps:
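Radioligand binding run by an external screening program; sigma-1 tracer [3H]-pentazocine, sigma-2 tracer [3H]-DTG. Each compound first tested at a single 10 μM concentration. Those giving >50% inhibition were then titrated over a dose range to derive pKi.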

Sigma non-opioid intracellular receptor 1, sequence (Q99720 whole entry): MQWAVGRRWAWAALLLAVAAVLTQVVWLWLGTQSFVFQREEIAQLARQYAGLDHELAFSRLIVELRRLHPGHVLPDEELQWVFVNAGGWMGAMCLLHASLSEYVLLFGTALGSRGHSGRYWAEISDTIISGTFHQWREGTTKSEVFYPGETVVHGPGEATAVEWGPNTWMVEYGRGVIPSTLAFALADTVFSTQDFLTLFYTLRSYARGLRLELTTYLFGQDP

`O=C(c1c2c(nn1-c1ccc(F)cc1)CCC(NCc1ccc(F)cc1)C2)N1CCCCC1` (stereo unspecified): affinity was put at a Ki of 16 nM.
